Source: PubChem (The Scripps Research Institute Molecular Screening Center)
STAT3 inh: reduces IL-6 driven STAT3 reporter signal | U3A cells, IL-6 STAT3-luciferase reporter, luminescence; host cell line lacks STAT1 | inhibition, % at 5.5 µM | 190,000 tested, 0.89% active;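 active = inhibition above the mean inhibition across all screened compounds plus 3 SD, cut at about 44% in these data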;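 note: 0% = DMSO only wells and 100% = 100 µM nifuroxazide control wells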
STAT1 blocker: reduces IFN-gamma driven STAT1 reporter signal; NIH 3T3 STAT1-luciferase reporter, luminescence; inhibition, % at 5.5 µM; 200,000 tested, 0.35% active;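 active = inhibition above a set limit, the mean inhibition across all tested compounds plus 3 SD, cut at about 34% in these data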;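 note: 0% = IFN-gamma with DMSO and 100% = IFN-gamma with 300 µM nifuroxazide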
STAT1 activator: STAT1 signaling activation; NIH 3T3 STAT1-luciferase reporter, IFN-gamma, luminescence; 100% = IFN-gamma alone, no compound; activation (% of control), % at 5.5 µM; 200,000 tested, 2.6% active; AID 932;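 active = activation above the screen-wide mean activation plus 3 SD, cut at about 130% in these data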;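 note: raw ratio to IFN-gamma control signal so 100% means no change and 0% no light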
STAT3 act: STAT3 signaling activation; U3A cells, IL-6 STAT3-luciferase reporter, luminescence; 100% = signal with IL-6 EC80 alone; activation (% of control), % at 5.6 µM; 190,000 tested, 0.91% active; AID 871;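 active = activation above the screen-wide mean of compound activation plus 3 SD, cut at about 130% in these data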;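 note: 0% = background luminescence of wells with medium and substrate only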
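system = STAT3-luciferase reporter U3A cells | reagent = IL-6 stimulus at 33 ng/mL final | timing = 1 h compound pre-exposure, 6 h IL-6 stimulation, 37 °C | measured by = luminescence | evaluation = % activation versus median of IL-6-stimulated wells | control set = IL-6-only wells as 100% reference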
Active calls of the source: *; . = no result given. The list is not random: actives were taken first. Their share in the collection is about 4.3%.

SMILES	STAT3 inh	STAT1 blocker	STAT1 activator	STAT3 act
COC(=O)c1ccc(COC(=O)c2ccc(SC)cc2OC)cc1	-20.7	-38.7	134.9*	121.2
Cc1ccc([N+](=O)[O-])cc1N=Nc1c(-c2ccc([N+](=O)[O-])cc2)[nH]n(C(N)=S)c1=O	45.5*	35.0*	67.1	65.3
O=C(c1ccc(F)cc1)c1ccc(N2CCCC2)cc1	4.2	-41.3	137.8*	102.0
COc1ccc(-n2cnc3sc(-c4ccccc4)cc3c2=O)cc1	8.5	-54.8	149.4*	98.5
O=C(CSC(=S)N1CCOCC1)Nc1nc(=O)c2ccccc2s1	7.3	1.9	98.3	97.0
Cc1ccc(/C=N/Nc2cccc(C(=O)O)c2)s1	-16.1	21.5	80.8	116.0
CCN(CC)S(=O)(=O)c1cc(C)ccc1SC	-5.2	1.4	101.0	102.1
O=C(OCc1nc2ccccc2s1)c1cc2ccccc2oc1=O	-46.4	-3.1	105.3	134.4*
Cc1cc2ncc(-c3cccc(Cl)c3)cn2n1	-24.5	-31.6	128.8*	122.3
CC(C)(C)NC(=O)c1ccc2nsnc2c1	3.5	-1.4	101.4	95.9
CCCCOC(=O)Nc1nnc(C(C)C)s1	-1.4	-32.6	129.7*	103.0
O=C(c1ccc(N2C(=O)C3CC=C(Cl)CC3C2=O)cc1)N1CCCCC1 (centres undefined)	7.0	4.8	95.5	96.5
COc1ccccc1NC(=S)N1CCC(C(=O)c2ccc(F)cc2)CC1	8.7	0.6	97.6	99.8
COc1ccc2nc(SCc3ccccc3C)nc(C)c2c1	-1.5	-9.4	108.5	100.8
O=c1c2ccccc2cnn1-c1ccc2ccccc2c1	19.7	-33.5	130.8*	82.7
Nc1ccc(C(=O)OCc2nc3ccccc3s2)cc1	3.7	-24.9	120.1	98.4
CCOC(=O)c1sc(NC(=O)c2ccccc2)cc1C	14.6	-49.1	145.2*	93.6
CCOC(=O)C(C)Sc1ncnc2c1nnn2-c1ccc(F)cc1 (centres undefined)	8.9	-35.2	131.9*	93.0
CCOc1ccc(/C=C/C(=O)c2cc(Br)ccc(=O)c2O)cc1	-14.8	7.3	93.6	112.5
CCOc1cc(C2NC(=O)NC(c3ccccc3)=C2C(=O)c2ccccc2)c(Br)cc1OCC(=O)O (centres undefined)	16.0	-10.7	108.0	91.9
CC1=NN(c2ccccc2)C(=O)/C1=C\c1ccc(Br)s1	8.9	-5.0	104.5	92.7
CCN(CC1COc2ccccc2O1)S(=O)(=O)c1ccc(C)cc1 (centres undefined)	-2.3	0.7	99.4	104.0
CC(=O)c1c(C)[nH]c(C(=O)OCCOc2ccccc2)c1C	84.4*	50.1*	53.1	31.1
Sc1oc(-c2ccccc2)cc1C=Nc1ccccc1	-10.3	-36.5	133.5*	108.8
COCCCN(C(C)=O)c1nc(-c2ccccc2)cs1	13.1	-41.5	138.0*	93.5
SMILES	STAT3 inh	STAT1 blocker	STAT1 activator	STAT3 act
COCn1c(COc2ccc3ccccc3c2)nc2ccccc21	-10.3	-41.3	137.9*	111.4
COc1cc2c(cc1NC(=O)Nc1ccc(F)cc1)oc1ccccc12	4.2	-8.6	107.8	99.6
Cc1ccc(-c2nc3ccccn3c2C=O)cc1	-0.4	-37.2	132.3*	106.7
Cc1ccc(NC(=O)CCSCCc2ccccn2)cc1	3.8	-2.6	100.9	100.5
Cc1nn(-c2cccc([N+](=O)[O-])c2)c(N)c1-c1ccccc1	0.1	-44.1	141.8*	107.5
Oc1c(Br)cc(Br)cc1/C=N/c1nc2c(s1)CCCC2	-11.8	-3.0	102.6	113.6
Cc1ccc(-n2nnc(-c3cc4ccccc4n3C)n2)cc1	.	-7.0	108.0	.
Fc1ccc2nc3[nH]c4ccccc4c3nc2c1	-33.7	-125.2	213.8*	135.1*
O=C(NCC1CCCO1)c1cc(-c2ccccc2)on1 (centres undefined)	-6.5	-43.0	139.7*	107.8
Cc1cc(NCCCN2CCOCC2)n2ncc(-c3ccc(Cl)cc3)c2n1	-27.3	-10.2	109.4	125.4
CC(C)N=Cc1c(O)[nH]c2ccccc12	27.5	4.4	95.9	80.7
CCOC(=O)C1=C(NC(=S)NC(=O)c2ccccc2)c2ccccc2CC1(C)CC (centres undefined)	-14.5	8.6	92.4	117.2
Cn1cc(/C=N\NC(=O)c2cccs2)c2ccccc21	11.3	-31.2	128.8*	94.8
CCOCC(=O)Nc1cc(C(=O)NCCc2ccccc2)ccc1Cl	3.4	-35.4	130.5*	100.0
O=C(CCc1ccccc1)Nc1ccccc1	9.9	-16.8	113.9	95.3
CCC(C)NC(=O)CN(c1cc(Cl)cc(Cl)c1)S(C)(=O)=O (centres undefined)	5.8	-6.0	104.0	98.8
COC(=O)c1ccc(CC(=O)c2nc3ccccc3s2)cc1	-0.7	-2.5	102.3	105.5
COc1ccc(S(=O)(=O)Nc2ccccc2C(F)(F)F)cc1	3.4	4.8	97.4	99.7
O=C(Nc1ccc2c(c1)CCC2)c1cc2ccccc2o1	17.6	-55.1	150.6*	89.6
Cc1nn(-c2ccccc2)c(Cl)c1/C=N/Nc1nc2ccccc2n1C	12.3	-49.4	145.0*	96.3
COC(=O)c1oc2ccc(OC)cc2c1N	9.9	-7.0	108.0	95.3
O=c1oc(-c2cccs2)nc2sc3c(c12)CCCCC3	0.7	1.0	99.1	105.6
O=C(N/N=C/c1c[nH]c2ccc(Br)cc12)c1ccn(Cc2ccc(Cl)cc2)n1	12.0	3.8	96.6	96.3
CCOC(=O)c1[nH]c2ccc(OC)cc2c1NS(=O)(=O)c1ccc(OC)cc1OC	-0.6	4.2	96.1	102.8
O=[N+]([O-])c1cccc(-c2ccc(C(=S)N3CCOCC3)o2)c1	-10.9	-44.6	142.6*	111.5
SMILES	STAT3 inh	STAT1 blocker	STAT1 activator	STAT3 act
O=C(Nc1cnc2ccccn2c1=O)c1ccc(Cl)cc1	-8.0	-33.3	130.0*	109.3
CCCCSc1nnc2c(n1)[nH]c1ccccc12	21.1	-42.9	139.6*	80.5
Cc1nccn1CCCNCc1c(C(=O)N2CCCCCCC2)nc2ccc(Cl)cn12	12.2	-0.8	99.9	99.2
c1ccc(CNc2ncnc3c2cnn3-c2ccccc2)cc1	6.8	-29.6	127.0	98.7
O=[N+]([O-])c1ccc(NCCCNS(=O)(=O)c2ccccc2)c(Cl)c1	4.9	7.8	93.0	93.9
Cc1cc(C)c(S(=O)(=O)N2CCCOC2CNC(=O)C(=O)NCc2ccncc2)c(C)c1 (centres undefined)	27.9	7.5	93.4	78.7
CC1=C(C)CC(C(=O)NCC(=O)c2ccccc2)C(C(=O)O)C1 (centres undefined)	-20.4	-36.0	133.0*	117.3
CCN(CC)S(=O)(=O)c1cc(C(=O)OCC(=O)Nc2cccc(S(=O)(=O)N(C)C)c2)ccc1F	2.9	4.8	94.8	108.2
CCC(=O)Oc1ccc(C(=O)Nc2ccc([N+](=O)[O-])cc2)cc1	-0.1	-38.5	133.9*	107.0
Cc1cc(C(=O)COC(=O)c2ccc(CO)cc2)c(C)n1CC1COc2ccccc2O1 (centres undefined)	-1.3	-1.6	101.5	101.4
CCN(CC)CCOc1ccc2c(c1)C(=NO)c1cc(OCCN(CC)CC)ccc1-2	-19.9	1.5	98.7	121.1
O=C(Nc1nnc(-c2cccs2)s1)c1cccc(F)c1	-5.3	-39.0	134.5*	106.0
